Experimental findings from ChEMBL document CHEMBL4732112, “Synthesis and in vitro evaluation of novel spiroketopyrazoles as acetyl-CoA carboxylase inhibitors and potential antitumor agents” (Eur J Med Chem, 2021) are described below.

The structures appear in SMILES notation. The source made the active and inactive calls. The rule behind the calls is not given here.

In assay [1] the test system is HepG2. The assay can be described thus: Cell cycle arrest in human HepG2 cells assessed as accumulation at G2/M phase at 1 uM measured after 48 hrs by propidium iodide staining based flow cytometry (reference value: 13.58%). It is filed as functional.
Assay [2] has as its system HepG2. In words: Induction of apoptosis in human HepG2 cells assessed as early apoptotic cells at 10 uM measured after 48 hrs by Annexin V-FITC/propidium iodide staining based flow cytometry (reference value: 4.03%). It is filed as functional. The method in brief: (§1)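 HepG2 cells incubated with the stated concentrations for 48 h, harvested, and stained with Annexin V-FITC and propidium iodide protected from light. Viable, early apoptotic, late apoptotic and necrotic fractions quantified by flow cytometry. Mean ± SD, n=3.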

In assay [3] the test system is HepG2. In words: Induction of apoptosis in human HepG2 cells assessed as increase in late apoptotic cells measured after 48 hrs by Annexin V-FITC/propidium iodide staining based flow cytometry. In kind it is functional, cell-based. The following applies: dose 1-10 µM. The method in brief: as §1
The test system of assay [4] is HepG2. In words: Induction of apoptosis in human HepG2 cells assessed as increase in caspase-3 activation at 1 to 10 uM measured after 48 hrs by Western blot analysis. In kind it is functional, cell-based. Conditions: dose 1-10 µM. The essentials: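 Western blots for Bcl-2, Bax, cleaved caspase-3 and cleaved PARP in HepG2 cells after 48 h treatment (1, 5, 10 μM for PARP). Lysates cleared, protein quantified by BCA, run on SDS-PAGE to PVDF, blocked in 5% BSA, primary overnight at 4 °C, DyLight 800 secondary. Infrared scanning and densitometry normalized to β-actin. Mean ± SD, n=3.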

The test system of assay [5] is HepG2. The assay can be described thus: Cell cycle arrest in human HepG2 cells assessed as accumulation at G0/G1 phase at 1 uM measured after 48 hrs by propidium iodide staining based flow cytometry (reference value: 56.24%). It is filed as functional.
Assay [6] deals with HepG2. In words: Cell cycle arrest in human HepG2 cells assessed as accumulation at S phase at 10 uM measured after 48 hrs by propidium iodide staining based flow cytometry (reference value: 30.18%). It is filed as functional.
For assay [7], the system named is HepG2. The assay can be described thus: Cell cycle arrest in human HepG2 cells assessed as reduction in cyclin D1 expression at 10 uM measured after 48 hrs by Western blot analysis relative to control. It is filed as functional. Further details: scale not given: the % may be the effect or the level left. The essentials:
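HepG2 cells treated for 48 h and lysed. Lysates cleared at 12000 rpm for 15 min and protein measured by BCA. Run on SDS-PAGE, transferred to PVDF, blocked in 5% BSA, primary antibody at 4 °C overnight, then DyLight 800 secondary. Infrared imaging and densitometry against β-actin. Mean ± SD, n=3.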

In another assay the target is Acetyl-CoA carboxylase 1 (Homo sapiens, UniProt Q13085). The assay can be described thus: Inhibition of ACC1 in human HepG2 cells assessed as reduction in intracellular triglyceride level at 10 uM measured after 48 hrs by GPO-PAP method relative to control. It is filed as cell-based. The method in brief: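 HepG2 cells plated and exposed to the compound at several concentrations for 48 h. Cells washed with PBS, lysed in 1% Triton X-100 and spun 12000 rpm, 4 °C, 15 min. Malonyl-CoA measured by ELISA kit and triglyceride by GPO-POP kit, each normalised to BCA protein. Reported relative to control, mean ± SD, n=3.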

Assay [8] concerns HepG2. In words: Induction of apoptosis in human HepG2 cells assessed as early apoptotic cells at 1 uM measured after 48 hrs by Annexin V-FITC/propidium iodide staining based flow cytometry (reference value: 4.03%). It is filed as functional. The essentials: as §1

With `CC(C)(C)n1cc2c(n1)C(=O)CC1(CCN(C(=O)c3cc(-c4ccncc4)nc4ccccc34)CC1)O2`, the Activity in the assay with HepG2 [1] was 10.86%; in the assay on HepG2 [2] it was 41.6%; in the assay with HepG2 [3], “Dose-dependent effect”; with HepG2 [5], 67.68%; with HepG2 [6] it was 6.48%; in the assay with HepG2 [7], 43.92%. In addition, in the assay on HepG2 [8], the Activity came out at 11.6%. In addition, the result with HepG2 [4] was Active. In addition, the inhibition at Acetyl-CoA carboxylase 1 is 36.7%.
